Results from ChEMBL document CHEMBL1123176, “Synthesis and antitumor activity of cyclophosphamide analogues. 4. Preparation, kinetic studies, and anticancer screening of "phenylketophosphamide" and similar compounds related to the cyclophosphamide metabolite aldophosphamide” (1986).

What was measured:
Mus musculus [1] = assay: Increased life span against L1210 lymphoid leukemia cells in male BDF1 mice at a dose of 100 mg/kg; assay type: functional; conditions: for ILS at 100 mg/kg: Mus musculus, BDF1, L1210, dose 100 mg/kg
Outline: (§1)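 Male BDF1 mice, 6 weeks old, implanted ip with 1 × 10^5 L1210 lymphoid leukemia cells on day 0. Dosing was a single ip dose on day 2 in 10% Me2SO, except where noted: x7 schedules given ip on days 2 through 8; some arms given po; some arms in saline vehicle. Read-outs were % increased life span and survivors on day 60; some runs were duplicated.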

Mus musculus [2] = assay: Increased life span against L1210 lymphoid leukemia cells in male BDF1 mice at a dose of 400 mg/kg; assay type: functional; conditions: for ILS at 400 mg/kg: Mus musculus, BDF1, L1210; outline: as §1
Mus musculus [3] = assay: Increased life span against L1210 lymphoid leukemia cells in male BDF1 mice at a dose of 50 mg/kg; assay type: functional; outline: as §1
Mus musculus [4] = assay: Compound was ested for antitumor activity against Lewis lung carcinoma cells implanted in female CD2F1 mice at a dose of 125 x1 mg/kg; assay type: functional
Mus musculus [5] = assay: Compound was ested for antitumor activity against Lewis lung carcinoma cells implanted in female CD2F1 mice at a dose of 250x1 mg/kg; assay type: functional
Mus musculus [6] = assay: Compound was ested for antitumor activity against Lewis lung carcinoma cells implanted in female CD2F1 mice at a dose of 500x1 mg/kg; assay type: functional
Mus musculus [7] = assay: Compound was ested for antitumor activity against Lewis lung carcinoma cells implanted in female CD2F1 mice at a dose of 62.5x1 mg/kg; assay type: functional
Mus musculus [8] = assay: Number of survivors on day 60 at a dose of 100 mg/kg; 0/7; assay type: functional; outline: as §1
Mus musculus [9] = assay: Number of survivors on day 60 at a dose of 200 mg/kg; 1/7; assay type: functional; outline: as §1
Mus musculus [10] = assay: Number of survivors on day 60 at a dose of 400 mg/kg; 5/7; assay type: functional; outline: as §1
Mus musculus [11] = assay: Number of survivors on the toxicity day (day = 15) at a dose of 125 x1 mg/kg; 6/6; assay type: functional
Mus musculus [12] = assay: Number of survivors on the toxicity day (day = 15) at a dose of 250x1 mg/kg; 6/6; assay type: functional
Mus musculus [13] = assay: Number of survivors on the toxicity day (day = 15) at a dose of 500x1 mg/kg; 5/6; assay type: functional
Mus musculus [14] = assay: Number of survivors on the toxicity day (day = 15) at a dose of 62.5x1 mg/kg; 6/6; assay type: functional
Mus musculus [15] = assay: Number of survivors on day 60 at a dose of 50 mg/kg; 0/7; assay type: functional; outline: as §1
Mus musculus [16] = assay: Increased life span against L1210 lymphoid leukemia cells in male BDF1 mice at a dose of 10x7 mg/kg; assay type: functional; outline: as §1
Mus musculus [17] = assay: Increased life span against L1210 lymphoid leukemia cells in male BDF1 mice at a dose of 15 mg/kg; assay type: functional; outline: as §1
Mus musculus [18] = assay: Increased life span against L1210 lymphoid leukemia cells in male BDF1 mice at a dose of 20x7 mg/kg; assay type: functional; outline: as §1
Mus musculus [19] = assay: Increased life span against L1210 lymphoid leukemia cells in male BDF1 mice at a dose of 25 mg/kg; assay type: functional; outline: as §1
Mus musculus [20] = assay: Increased life span against L1210 lymphoid leukemia cells in male BDF1 mice at a dose of 30 mg/kg; assay type: functional; outline: as §1
Mus musculus [21] = assay: Increased life span against L1210 lymphoid leukemia cells in male BDF1 mice at a dose of 5x7 mg/kg; assay type: functional; outline: as §1
Mus musculus [22] = assay: Increased life span against L1210 lymphoid leukemia cells in male BDF1 mice at a dose of 7.5 mg/kg; assay type: functional; outline: as §1
Mus musculus [23] = assay: Compound was ested for antitumor activity against Lewis lung carcinoma cells implanted in CD2F1 female mice at a dose of 25x2 mg/kg; assay type: functional
Mus musculus [24] = assay: Compound was ested for antitumor activity against Lewis lung carcinoma cells implanted in female CD2F1 mice at a dose of 100x2 mg/kg; assay type: functional
Mus musculus [25] = assay: Compound was ested for antitumor activity against Lewis lung carcinoma cells implanted in female CD2F1 mice at a dose of 200x2 mg/kg; T=Toxic doxe; assay type: functional, organism-based
Mus musculus [26] = assay: Compound was ested for antitumor activity against Lewis lung carcinoma cells implanted in female CD2F1 mice at a dose of 50x2 mg/kg; assay type: functional
Mus musculus [27] = assay: Compound was ested for antitumor activity against Lewis lung carcinoma cells implanted in male C57BL mice at a dose of 100 mg/kg; assay type: functional
Mus musculus [28] = assay: Compound was ested for antitumor activity against Lewis lung carcinoma cells implanted in male CD2F1 mice at a dose of 100x2 mg/kg; assay type: functional
Mus musculus [29] = assay: Compound was ested for antitumor activity against Lewis lung carcinoma cells implanted in male CD2F1 mice at a dose of 200x2 mg/kg; assay type: functional
Mus musculus [30] = assay: Compound was ested for antitumor activity against Lewis lung carcinoma cells implanted in male CD2F1 mice at a dose of 400x2 mg/kg; Toxic doxe; assay type: functional, organism-based
Mus musculus [31] = assay: Compound was ested for antitumor activity against Lewis lung carcinoma cells implanted in male CD2F1 mice at a dose of 5x6 mg/kg; assay type: functional
Mus musculus [32] = assay: Number of survivors on day 60 at a dose of 25 mg/kg; 0/7; assay type: functional; outline: as §1
Mus musculus [33] = assay: Number of survivors on day 60 at a dose of 5 x 7 ip administration day 2 through day; assay type: functional; outline: as §1
Mus musculus [34] = assay: Number of survivors on day 60 at a dose of 7.5 mg/kg; 0/7; assay type: functional; outline: as §1
Mus musculus [35] = assay: Number of survivors on the toxicity day (day = 21) at a dose of 100x1 mg/kg; 5/7; assay type: functional
Mus musculus [36] = assay: Number of survivors on the toxicity day (day = 5) at a dose of 100x1 mg/kg; 6/6; assay type: functional
Mus musculus [37] = assay: Number of survivors on the toxicity day (day = 5) at a dose of 200x1 mg/kg; 5/6; assay type: functional
Mus musculus [38] = assay: Number of survivors on the toxicity day (day = 5) at a dose of 200x1 mg/kg; 6/6; assay type: functional
Mus musculus [39] = assay: Number of survivors on the toxicity day (day = 5) at a dose of 25x1 mg/kg; 5/6; assay type: functional
Mus musculus [40] = assay: Number of survivors on the toxicity day (day = 5) at a dose of 400x1 mg/kg; 5/6; assay type: functional
Mus musculus [41] = assay: Number of survivors on the toxicity day (day = 5) at a dose of 50x1 mg/kg; 6/6; assay type: functional
Mus musculus [42] = assay: Increased life span against L1210 lymphoid leukemia cells in male BDF1 mice at a dose of 200 mg/kg; assay type: functional; conditions: for ILS at 200 mg/kg: Mus musculus, BDF1, L1210; outline: as §1
Mus musculus [43] = assay: Number of survivors on the toxicity day (day = 15) at a dose of 100x1 mg/kg; assay type: functional
Mus musculus [44] = assay: Number of survivors on day 60 at a dose of 200 mg/kg; 0/7; assay type: functional; outline: as §1
Mus musculus [45] = assay: Number of survivors on day 60 at a dose of 400 mg/kg; 0/7; assay type: functional; outline: as §1
Mus musculus [46] = assay: Number of survivors on day 60 at a dose of 400 mg/kg; 7/7; assay type: functional; outline: as §1

For `O=C(CCOP(=O)(NCCCl)NCCCl)c1ccccc1`, the ILS at 100 mg/kg (Mus musculus [1]) was 51.7%, the ILS at 400 mg/kg (Mus musculus [2]) was > 443% and the ILS at 50 mg/kg (Mus musculus [3]) was 20.2%. For the same compound, the T/C (Mus musculus [4]) was 138%, the T/C (Mus musculus [5]) was 165% and the T/C (Mus musculus [6]) was 291%. It also gave a T/C (Mus musculus [7]) of 117%, a Survivors (Mus musculus [8]) of 0 and a Survivors (Mus musculus [9]) of 1. The Survivors (Mus musculus [10]) was 5, the Survivors (Mus musculus [11]) was 6 and the Survivors (Mus musculus [12]) was 6. For the same compound, the Survivors (Mus musculus [13]) was 5, the Survivors (Mus musculus [14]) was 6 and the Survivors (Mus musculus [15]) was 0.
`NP(=O)(OCCC(=O)c1ccccc1)N(CCCl)CCCl` (stereo unspecified) gave an ILS at 100 mg/kg (Mus musculus [1]) of -34%, an ILS (Mus musculus [16]) of 29.7 and an ILS at 15 mg/kg (Mus musculus [17]) of 16.3%. For the same compound, the ILS (Mus musculus [18]) was 58.8, the ILS at 25 mg/kg (Mus musculus [19]) was 22.9% and the ILS at 30 mg/kg (Mus musculus [20]) was 35.1%. For the same compound, the ILS at 50 mg/kg (Mus musculus [3]) was 43.9%, the ILS (Mus musculus [21]) was 20.6 and the ILS at 7.5 mg/kg (Mus musculus [22]) was 10.7%. The T/C (Mus musculus [23]) was 163%, the T/C (Mus musculus [24]) was 92% and the T/C (Mus musculus [25]) was “Toxic”. It also gave a T/C (Mus musculus [26]) of 223%, a T/C (Mus musculus [27]) of 63% and a T/C (Mus musculus [28]) of 221%. For the same compound, the T/C (Mus musculus [29]) was 89%, the T/C (Mus musculus [30]) was “Toxic” and the T/C (Mus musculus [31]) was 106%. It also gave a Survivors (Mus musculus [32]) of 0, a Survivors (Mus musculus [33]) of 0 and a Survivors (Mus musculus [34]) of 0. The Survivors (Mus musculus [35]) was 5, the Survivors (Mus musculus [36]) was 6 and the Survivors (Mus musculus [37]) was 5. For the same compound, the Survivors (Mus musculus [38]) was 6, the Survivors (Mus musculus [39]) was 5 and the Survivors (Mus musculus [40]) was 5. It also gave a Survivors (Mus musculus [41]) of 6 and a Survivors (Mus musculus [15]) of 0.
With `O=P1(N(CCCl)CCCl)NCCCO1` (stereo unspecified) [CYCLOPHOSPHAMIDE ANHYDROUS] the ILS at 100 mg/kg (Mus musculus [1]) was 59.6%, the ILS (Mus musculus [1]; dose 100 mg/kg) was 52.9% and the ILS at 200 mg/kg (Mus musculus [42]) was > 423%. For the same compound, the Survivors (Mus musculus [8]) was 0 and the Survivors (Mus musculus [43]) was 7.
Compound `O=C(CCOP(=O)(NCCCl)N(CCCl)CCCl)c1ccccc1` (stereo unspecified) has an ILS at 100 mg/kg (Mus musculus [1]) of 29.9%, an ILS at 200 mg/kg (Mus musculus [42]) of 60.6% and an ILS at 400 mg/kg (Mus musculus [2]) of -19.7%. The Survivors (Mus musculus [8]) was 0, the Survivors (Mus musculus [44]) was 0 and the Survivors (Mus musculus [45]) was 0.
`O=P1(NCCCl)OCCCN1CCCl` (stereo unspecified) [IFOSFAMIDE] was tested, and the ILS (Mus musculus [42]) was 99.8, the ILS (Mus musculus [2]) was >617 and the Survivors (Mus musculus [8]) was 0. For the same compound, the Survivors (Mus musculus [44]) was 0, the Survivors (Mus musculus [46]) was 7 and the Survivors (Mus musculus [15]) was 0.
